Reference: ChEMBL document CHEMBL1255483, “Intra- and extracellular activities of dicloxacillin against Staphylococcus aureus in vivo and in vitro” (Antimicrob Agents Chemother, 2010)

Assays:
[1] = Ratio of fAUC (24 hrs) in NMRI mouse at 76 mg/kg administered every 2 hrs to MIC for Staphylococcus aureus E19977; format: functional
Procedure, shortened: (§1)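 Modeled free AUC over 24 h divided by the MIC, not measured directly. Single subcutaneous DCX doses were given to NMRI mice, and plasma was assayed by S. lutea bioassay. Noncompartmental analysis used trapezoidal mean points plus a fitted monoexponential extrapolated to 24 h. Free fraction came from a square-root fit to plasma ultrafiltration binding (10–400 mg/liter spike, 1 h, 37°C). The MIC was measured by broth microdilution at pH 7.4.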

[2] = Ratio of fCmax in NMRI mouse at 30 mg/kg administered every 2 hrs to MIC for Staphylococcus aureus E19977; format: functional
Procedure, shortened: (§2)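 Free Cmax/MIC was modelled, not measured. Single-dose subcutaneous plasma curves from NMRI mice were projected to the multiple-dose regimens. Free fraction came from a square-root fit of unbound fraction versus total concentration. Binding was measured by ultrafiltration of mouse plasma spiked with 10–400 mg/liter and held 1 h at 37°C. MIC was for strain E19977.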

Mus musculus [3] = organism: Mus musculus; test: Protein binding in NMRI mouse infected with Staphylococcus aureus E19977 at 270 mg/l by ultrafiltration; format: ADME, organism-based; conditions: in vivo
Procedure, shortened: (§3)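 Plasma binding was measured by ultrafiltration. EDTA blood from healthy mice, or from NMRI mice infected intraperitoneally for 6 h with E19977, was spiked with DCX at 10–400 mg/liter, with PBS controls. Samples were held 1 h at 37°C, then centrifuged through 30-kDa filters at 3,000 × g for 8 min at 37°C. Total and filtrate drug were measured by S. lutea bioassay.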

[4] = fT>MIC in Staphylococcus aureus E19977 infected NMRI mouse at 340 mg/kg administered every 24 hrs
[5] = fT>MIC in Staphylococcus aureus E19977 infected NMRI mouse at 120 mg/kg administered every 24 hrs; format: functional
Procedure, shortened: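 Calculated percentage of 24 h at steady state that free plasma DCX exceeds the strain MIC (microdilution, pH 7.4). Concentrations were simulated from single subcutaneous dose plasma curves in NMRI mice (S. lutea bioassay), adjusted with a square-root model of concentration-dependent free fraction from ultrafiltration. The regimen was dosed subcutaneously in mice infected intraperitoneally with 10^7.4 CFU, and peritoneal CFU were read after 24 h of therapy.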

[6] = Ratio of fCmax in NMRI mouse at 76 mg/kg administered every 2 hrs to MIC for Staphylococcus aureus E19977; format: functional; procedure, shortened: as §2
[7] = Ratio of fAUC (24 hrs) in NMRI mouse at 240 mg/kg administered every 6 hrs to MIC for Staphylococcus aureus E19977; format: functional; procedure, shortened: as §1
Mus musculus [8] = organism: Mus musculus; test: Protein binding in NMRI mouse at 60 mg/l by ultrafiltration; format: ADME, organism-based; conditions: in vivo; procedure, shortened: as §3
Staphylococcus aureus = test: Bacteriostatic activity against Staphylococcus aureus E19977 infected in human THP-1 cells after 24 hrs; format: functional
Procedure, shortened: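 Human THP-1 macrophages were infected with opsonized S. aureus at 4 bacteria per macrophage for 45 min. Non-phagocytized bacteria were removed by washing and a brief incubation in PBS with gentamicin 50 mg/liter. Cells were then incubated up to 24 h with DCX over a wide range of extracellular concentrations. The read-out was Δlog CFU per mg cell protein versus time zero (n = 3), with sigmoidal fitting and Cstatic by interpolation.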

- fAUC/MIC [1]: 227.43 h
- Activity (Mus musculus [3]): 80.7%
- fT>MIC [4]: 17.78%
- fT>MIC [5]: 9.44%
- fAUC/MIC [7]: 572.83 h
- Activity (Mus musculus [8]): 89.5%
Compound: Cc1onc(-c2c(Cl)cccc2Cl)c1C(=O)N[C@@H]1C(=O)N2[C@@H]1SC(C)(C)[C@@H]2C(=O)O [DICLOXACILLIN]
- Ratio [2]: 6.27
- Ratio [6]: 28.18
- Activity (Staphylococcus aureus): 0.89 mg/L
